Source: PMC5736852 (British Journal of Clinical Pharmacology, 2017)
Like-named read-outs stand apart in the source and are kept apart here. Marks after values point to notes of the source that are not given here.

Assays:
[1] = Exposure–safety logistic regression; assay type: in vivo, human
Outline: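 Cancer patients (Western and Japan/East Asia) took oral test compound for 7 days in 21-day cycles, fasting from 2 h before to 1 h after dosing. Plasma levels were measured by LC/MS/MS. Per-patient time-averaged AUC per day covered dosing start to onset of worst-grade toxicity, from actual doses and individual CL/F from a two-compartment population PK model. Incidence (n = 591/593/594) was regressed logistically on log-transformed AUC.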

[2] = Western patients, cited from earlier work
[3] = cited from earlier work
[4] = Global population pharmacokinetic analysis of alisertib in cancer patients; assay type: in vivo, human; settings: for half-life: human, plasma, oral
[5] = 30 mg b.i.d., patients in East Asia
[6] = 50 mg b.i.d., patients in East Asia
[7] = 50 mg b.i.d., patients in the West
[8] = East Asian patients, b.i.d. dosing

Compound: COc1cc(Nc2ncc3c(n2)-c2ccc(Cl)cc2C(c2c(F)cccc2OC)=NC3)ccc1C(=O)O [alisertib]
- estimated population mean time-averaged AUC [1, 5]: 14.23 μM*h day^–1
- estimated probability of grade ≥2 diarrhoea [1, 5]: 12%
- estimated probability of grade ≥2 stomatitis [1, 5]: 6.5%
- estimated probability of grade ≥3 neutropenia [1, 5]: 37%
- estimated population mean time-averaged AUC [1, 6]: 23.72 μM*h day^–1
- estimated probability of grade ≥2 diarrhoea [1, 6]: 17%
- estimated probability of grade ≥2 stomatitis [1, 6]: 13%
- predicted probability of grade ≥3 neutropenia [1, 6]: 46%
- estimated population mean time-averaged AUC [1, 7]: 15.63 μM*h day^–1
- estimated probability of grade ≥2 diarrhoea [1, 7]: 13%
- estimated probability of grade ≥2 stomatitis [1, 7]: 7%
- predicted probability of grade ≥3 neutropenia [1, 7]: 39%
- maximum tolerated dose (MTD) ([2]; b.i.d. for 7 days in a 21-day cycle): 50 mg
- median Tmax ([2]; postdose): 2 to 3 h
- mean steady-state half-life following multiple dosing [2]: 19 to 23 h
- patients who discontinued alisertib owing to treatment-emergent AEs ([3]; East Asian patients, 30 mg b.i.d., two of 30 patients): 6.7%
- half-life [3, 8]: 15 to 17 h
- median Tmax [3, 8]: 2 to 3 h
- maximum tolerated dose (MTD) ([3]; East Asian patients, b.i.d. for 7 days in 21-day cycles): 30 mg
- higher geometric mean steady-state systemic exposure in East Asian patients ([3]; East Asian vs Western patients): approximately 70%
- mean CL/F in East Asian patients lower than in Western patients ([3]; East Asian vs Western patients): approximately 40%
- GM (CV) dose-normalized alisertib AUC(0–τ) ([4]; Asian patients in Asia, n = 59): 797 (45%) nM.h
- GM (CV) dose-normalized alisertib AUC(0–τ) ([4]; Asian patients in the West, n = 8): 475 (43%) nM.h
- geometric mean (%CV) dose-normalized alisertib AUC0–τ,ss ([4]; Region East, All (Japanese, Korean, Chinese), n = 59): 797 (45) nM.h mg^–1
- geometric mean (%CV) dose-normalized alisertib AUC0–τ,ss ([4]; Region East, Chinese, n = 22): 752 (48) nM.h mg^–1
- geometric mean (%CV) dose-normalized alisertib AUC0–τ,ss ([4]; Region East, Japanese, n = 23): 799 (34) nM.h mg^–1
- geometric mean (%CV) dose-normalized alisertib AUC0–τ,ss ([4]; Region East, Korean, n = 13): 885 (53) nM.h mg^–1
- geometric mean (%CV) dose-normalized alisertib AUC0–τ,ss ([4]; Region West, All non-Asian races, n = 604): 482 (43) nM.h mg^–1
- geometric mean (%CV) dose-normalized alisertib AUC0–τ,ss ([4]; Region West, All, n = 612): 482 (43) nM.h mg^–1
- geometric mean (%CV) dose-normalized alisertib AUC0–τ,ss ([4]; Region West, Asian, n = 8): 475 (43) nM.h mg^–1
- geometric mean (%CV) dose-normalized alisertib AUC0–τ,ss ([4]; Region West, Black, n = 33): 462 (57) nM.h mg^–1
- geometric mean (%CV) dose-normalized alisertib AUC0–τ,ss ([4]; Region West, White, n = 556): 482 (43) nM.h mg^–1
- BSAV1, effect of BSA on V1/F, pop value ([4]; final model): 0.899
- CL/F, V1/F, V2/F and Q/F lower in the East Asian region ([4]; final model): 34.1%
- KTR, transit compartment rate constant, pop value ([4]; final model): 4.17 1 h^–1
- V1/F, apparent central volume, pop value ([4]; final model): 54.3 L
- V2/F, apparent peripheral volume, pop value ([4]; final model): 28.7 L
- net mean transit time for oral absorption ([4]; final model): 0.96 h
- CL/F, apparent clearance, pop value ([4]; final model (analysis data set n = 422)): 4.11 l h^–1
- higher bioavailability (F) in East Asian region compared with Western patients ([4]; final model, covariate effect of region on F): 52%
- RGNF, effect of region, pop value ([4]; final model, affected parameters multiplied by (1–0.341) for East Asian region): −0.341 ^a
- half-life ([4]; population alpha half-life, final model): 1.71 h
- half-life ([4]; population beta half-life, final model): 15.1 h
- GM (CV) dose-normalized alisertib AUC(0–τ) ([4]; non-Asian patients in the West, n = 604): 482 (43%) nM.h
